Common to all, as to format: functional
What all share (conditions): 168 h

Assay [1] has as its system Mycobacterium tuberculosis. As to the kind of experiment: Antimycobacterial activity against rifampicin-resistant Mycobacterium tuberculosis incubated for 7 days by rapid direct susceptibility test. Put shortly: (§1)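 Two-fold compound dilutions were mixed with MTB suspension containing 4×10 -3 mg cells per well and incubated at 37 °C in a wet box. MIC was read from the quantity and state of cells in each well under a continuous visual high-magnification system and was re-determined 7 days later.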

Assay [2] has as its system Mycobacterium tuberculosis. As to the kind of experiment: Antimycobacterial activity against multidrug (isoniazid and rifampicin) resistant Mycobacterium tuberculosis 1 incubated for 7 days by rapid direct susceptibility test. Summed up:
as §1

The subject of assay [3] is Mycobacterium tuberculosis. As to the kind of experiment: Antimycobacterial activity against multidrug (isoniazid and rifampicin) resistant Mycobacterium tuberculosis 2 incubated for 7 days by rapid direct susceptibility test. Summed up: as §1

Data on eight compounds can be found in ChEMBL document CHEMBL4364323, “Synthesis and biological evaluation of moxifloxacin-acetyl-1,2,3-1H-triazole-methylene-isatin hybrids as potential anti-tubercular agents against both drug-susceptible and drug-resistant Mycobacterium tuberculosis strains” (Eur J Med Chem, 2019).

By MIC is commonly meant the lowest concentration found to suppress growth. Read a high MIC as a less susceptible organism.

≈ marks a conversion by molar mass, not a printed value.

Regarding `CO/N=C1/C(=O)N(Cc2cn(CC(=O)N3CCC[C@@H]4CN(c5c(F)cc6c(=O)c(C(=O)O)cn(C7CC7)c6c5OC)C[C@@H]43)nn2)c2ccccc21`, the MIC came out at 1 µg/mL (≈ 1.43 µM) in assay [1], 0.5 µg/mL (≈ 0.716 µM) in assay [2] and 1 µg/mL (≈ 1.43 µM) in assay [3].
For `COc1c(N2C[C@H]3CCCN(C(=O)Cn4cc(CN5C(=O)/C(=N/NC(N)=S)c6ccccc65)nn4)[C@H]3C2)c(F)cc2c(=O)c(C(=O)O)cn(C3CC3)c12`, the MIC in assay [1] was 0.25 µg/mL (≈ 0.337 µM); in assay [2], 0.25 µg/mL (≈ 0.337 µM); in assay [3], 0.5 µg/mL (≈ 0.673 µM).
For `COc1c(N2C[C@H]3CCCN(C(=O)Cn4cc(CN5C(=O)/C(=N/NC(N)=S)c6cc(F)ccc65)nn4)[C@H]3C2)c(F)cc2c(=O)c(C(=O)O)cn(C3CC3)c12`, the MIC in assay [1] was 1 µg/mL (≈ 1.31 µM); in assay [2] it was 1 µg/mL (≈ 1.31 µM); in assay [3], 2 µg/mL (≈ 2.63 µM).
On to `COc1c(N2C[C@H]3CCCN(C(=O)Cn4cc(CN5C(=O)C(=O)c6ccccc65)nn4)[C@H]3C2)c(F)cc2c(=O)c(C(=O)O)cn(C3CC3)c12`, for which the MIC in assay [1] was found to be 0.5 µg/mL (≈ 0.747 µM); in assay [2] it was 0.5 µg/mL (≈ 0.747 µM); in assay [3], 0.25 µg/mL (≈ 0.373 µM).
Take `COc1c(N2CCNC(C)C2)c(F)cc2c(=O)c(C(=O)O)cn(C3CC3)c12` (centres undefined) [GATIFLOXACIN]: the MIC in assay [1] was found to be 1 µg/mL (≈ 2.66 µM); in assay [2] it was 0.25 µg/mL (≈ 0.666 µM); in assay [3], 0.5 µg/mL (≈ 1.33 µM).
For the compound `NNC(=O)c1ccncc1` [ISONIAZID], the MIC was 0.5 µg/mL (≈ 3.65 µM) in assay [1], 64 µg/mL (≈ 467 µM) in assay [2] and over 128 µg/mL in assay [3].
Take `COc1c(N2C[C@@H]3CCCN[C@@H]3C2)c(F)cc2c(=O)c(C(=O)O)cn(C3CC3)c12` [MOXIFLOXACIN]: the MIC in assay [1] was 0.5 µg/mL (≈ 1.25 µM); in assay [2], 0.25 µg/mL (≈ 0.623 µM); in assay [3], 0.25 µg/mL (≈ 0.623 µM).
For the compound `CO[C@H]1/C=C/O[C@@]2(C)Oc3c(C)c(O)c4c(O)c(c(/C=N/N5CCN(C)CC5)c(O)c4c3C2=O)NC(=O)/C(C)=C\C=C\[C@H](C)[C@H](O)[C@@H](C)[C@@H](O)[C@@H](C)[C@H](OC(C)=O)[C@@H]1C` [RIFAMPIN], the MIC in assay [1], in assay [2] and in assay [3] was over 128 µg/mL throughout.
